Data reported in ChEMBL document CHEMBL1133510, “Synthesis and evaluation of novel steroidal oxime inhibitors of P450 17 (17 alpha-hydroxylase/C17-20-lyase) and 5 alpha-reductase types 1 and 2” (J Med Chem, 2000).
pIC50: −log10 of the molar value.

Tests used:
[1] = target: T1, Steroid 17-alpha-hydroxylase/17,20 lyase (Rattus norvegicus, UniProt P11715); assay: Evaluated for the inhibitory activity towards Cytochrome P450 17 rat enzyme using testicular microsome at 25 uM of substrate (progesterone); parameters: species or system Testis
T1 sequence (P11715 whole entry): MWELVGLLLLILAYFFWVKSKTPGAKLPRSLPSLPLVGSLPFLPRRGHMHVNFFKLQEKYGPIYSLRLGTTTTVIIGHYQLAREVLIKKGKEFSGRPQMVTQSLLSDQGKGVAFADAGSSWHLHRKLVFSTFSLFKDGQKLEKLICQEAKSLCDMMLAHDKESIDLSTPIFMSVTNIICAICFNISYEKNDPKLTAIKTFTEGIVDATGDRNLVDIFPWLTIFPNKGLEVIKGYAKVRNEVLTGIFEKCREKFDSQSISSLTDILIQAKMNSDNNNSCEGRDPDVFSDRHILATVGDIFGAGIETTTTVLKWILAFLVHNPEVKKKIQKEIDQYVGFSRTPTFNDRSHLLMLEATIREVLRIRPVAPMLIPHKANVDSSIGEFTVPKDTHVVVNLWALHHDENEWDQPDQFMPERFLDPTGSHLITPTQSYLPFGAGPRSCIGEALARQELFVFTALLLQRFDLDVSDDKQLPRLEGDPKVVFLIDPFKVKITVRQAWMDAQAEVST
Method in brief: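 Testicular microsomes (human for human enzyme, rat for rat enzyme) incubated with progesterone substrate at 25 µM; product measured by RP-HPLC with UV detection. IC50 = concentration giving 50% inhibition, mean of at least two experiments.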

[2] = target: T2, 3-oxo-5-alpha-steroid 4-dehydrogenase 2 (Homo sapiens, UniProt P31213); assay: Inhibition of steroid 5-alpha-reductase type 2 from human BPH tissue at 210 nM testosterone; No inhibition
T2 sequence (P31213 whole entry): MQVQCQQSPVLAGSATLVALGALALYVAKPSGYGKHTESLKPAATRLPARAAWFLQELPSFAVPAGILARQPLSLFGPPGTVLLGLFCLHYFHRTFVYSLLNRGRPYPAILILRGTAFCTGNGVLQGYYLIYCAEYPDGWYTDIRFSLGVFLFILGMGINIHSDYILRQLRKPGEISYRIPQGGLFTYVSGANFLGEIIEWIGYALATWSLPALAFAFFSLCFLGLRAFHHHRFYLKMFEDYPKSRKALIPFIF
Method in brief: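 Enzyme from prostate homogenate of BPH patients, assayed at pH 5.5 with radiolabeled testosterone at 210 nM; product separated by HPLC. IC50 taken as inhibitor concentration giving 50% inhibition; mean of at least two experiments.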

[3] = target: T3, Steroid 17-alpha-hydroxylase/17,20 lyase (Homo sapiens, UniProt P05093); assay: Evaluated for the inhibitory activity towards Cytochrome P450 17 human enzyme using testicular microsome at 25 uM of substrate (progesterone); parameters: species or system Testis
T3 sequence (P05093 whole entry): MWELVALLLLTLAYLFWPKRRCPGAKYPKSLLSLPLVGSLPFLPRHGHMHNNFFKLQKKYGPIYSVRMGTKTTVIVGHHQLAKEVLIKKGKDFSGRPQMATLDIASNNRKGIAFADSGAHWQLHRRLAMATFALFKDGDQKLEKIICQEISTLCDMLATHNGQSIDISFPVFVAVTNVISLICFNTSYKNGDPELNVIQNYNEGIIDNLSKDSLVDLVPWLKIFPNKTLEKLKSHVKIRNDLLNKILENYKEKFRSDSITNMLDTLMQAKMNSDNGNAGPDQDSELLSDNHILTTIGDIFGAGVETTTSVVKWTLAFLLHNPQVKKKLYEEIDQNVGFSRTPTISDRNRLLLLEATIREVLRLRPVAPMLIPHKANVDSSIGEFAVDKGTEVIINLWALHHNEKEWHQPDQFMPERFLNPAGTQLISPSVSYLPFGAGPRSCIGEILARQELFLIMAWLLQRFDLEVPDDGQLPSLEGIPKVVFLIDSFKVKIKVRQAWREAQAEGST

[4] = target: T4, 3-oxo-5-alpha-steroid 4-dehydrogenase 1 (Homo sapiens, UniProt P18405); assay: Evaluated for the inhibitory activity against human steroid 5-alpha-reductase type I in human DU-145 cell assay at 5 nM of androstenedione; assay type: cell-based
T4 sequence (P18405 whole entry): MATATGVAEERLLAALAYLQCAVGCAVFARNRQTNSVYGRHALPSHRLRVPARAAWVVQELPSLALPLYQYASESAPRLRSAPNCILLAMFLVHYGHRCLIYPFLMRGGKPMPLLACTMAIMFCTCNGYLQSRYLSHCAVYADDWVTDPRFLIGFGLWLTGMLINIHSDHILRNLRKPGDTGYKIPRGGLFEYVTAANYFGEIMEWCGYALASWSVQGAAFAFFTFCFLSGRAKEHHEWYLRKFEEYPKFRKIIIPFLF
Method in brief: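 Whole human DU-145 cells as source of type 1 enzyme, incubated with radiolabeled androstenedione at 5 nM; HPLC separation of product. IC50 = inhibitor concentration giving 50% inhibition; mean of at least two experiments.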

- pIC50 [1]: < 3.90
- IC50 [2]: Not Active
- pIC50 [3]: 6.70
- pIC50 [4]: < 5.00
SMILES: C/C(=N/O)C1=CC=C2C3CCC4=CC(=O)CCC4(C)C3CCC12C (centres undefined)
